This note sets out measurements from ChEMBL document CHEMBL3297742, “Tetrahydronaphthyridine and dihydronaphthyridinone ethers as positive allosteric modulators of the metabotropic glutamate receptor 5 (mGlu₅)” (J Med Chem, 2014).

Structures are written as SMILES.

In data set [1] the test system is Plasma. The data set can be described thus: (§1) Fraction unbound in rat plasma. The class given is ADME, cell-free.
The target of data set [2] is Metabotropic glutamate receptor 3 (Rattus norvegicus) (UniProt P31422). The data set can be described thus: Negative allosteric modulator activity at rat mGlu3 receptor expressed in HEK293 cells assessed as negative cooperativity fold shift of glutamate concentration response curve for GIRK channel-mediated thallium flux at 10 uM treated 140s prior to glutamate challenge by fluorescence analysis. Format: cell-based. In a few lines:
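HEK293-GIRK cells expressing rat mGlu2, 3, 4, 6, 7 or 8, 15000 cells/well. Vehicle or 10 µM compound added, then 140 s later a glutamate CRC (L-AP4 for mGlu7) in thallium buffer (12 mM thallium sulfate, 10 mM HEPES). Thallium flux through GIRK read by fluorescence.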

Data set [3] has as its target Metabotropic glutamate receptor 5 (Rattus norvegicus) (UniProt P31424). The data set can be described thus: Positive allosteric modulator activity at rat mGlu5 receptor expressed in HEK293 cells assessed as potentiation of glutamate-induced calcium mobilization at 30 uM by fluorescence assay relative to glutamate. The class given is functional, cell-based. In outline:
(§2)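 HEK293 cells stably expressing rat mGlu5, 15000 cells/well, grown overnight, loaded with 1 µM Fluo-4AM for 50 min at 37 °C in HBSS/20 mM HEPES/2.5 mM probenecid pH 7.4. Compound added, then an EC20 of glutamate 140 s later and an EC80 90–120 s after that. Fluorescence over basal normalized to maximal glutamate response (100 µM glutamate); compound at up to 30 µM; ≥3 independent determinations.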
On the technique in general: A change in cytosolic calcium serves as a functional read-out for many receptors and channels.

In data set [4] the test system is Plasma. Description: Fraction unbound in human plasma. The class given is ADME, cell-free.
For data set [5], the target named is T1, Metabotropic glutamate receptor 5 (Rattus norvegicus, UniProt P31424). Description: Positive allosteric modulator activity at rat mGlu5 receptor expressed in HEK293 cells assessed as potentiation of glutamate-induced calcium mobilization by fluorescence assay. Format: functional, cell-based. In outline:
as §2

Data set [6] addresses Metabotropic glutamate receptor 5 (Rattus norvegicus) (UniProt P31424). The data set can be described thus: Partial antagonist activity at rat mGlu5 receptor expressed in HEK293 cells relative to glutamate. Format: cell-based.
Data set [7] deals with T1, Metabotropic glutamate receptor 5. Description: Partial antagonist activity at rat mGlu5 receptor expressed in HEK293 cells. The class given is cell-based.
The nature of data set [8]: as §1. Format: ADME, cell-free.

Chain of Metabotropic glutamate receptor 5 (Rattus norvegicus) (P31424 21-1203 limits assumed): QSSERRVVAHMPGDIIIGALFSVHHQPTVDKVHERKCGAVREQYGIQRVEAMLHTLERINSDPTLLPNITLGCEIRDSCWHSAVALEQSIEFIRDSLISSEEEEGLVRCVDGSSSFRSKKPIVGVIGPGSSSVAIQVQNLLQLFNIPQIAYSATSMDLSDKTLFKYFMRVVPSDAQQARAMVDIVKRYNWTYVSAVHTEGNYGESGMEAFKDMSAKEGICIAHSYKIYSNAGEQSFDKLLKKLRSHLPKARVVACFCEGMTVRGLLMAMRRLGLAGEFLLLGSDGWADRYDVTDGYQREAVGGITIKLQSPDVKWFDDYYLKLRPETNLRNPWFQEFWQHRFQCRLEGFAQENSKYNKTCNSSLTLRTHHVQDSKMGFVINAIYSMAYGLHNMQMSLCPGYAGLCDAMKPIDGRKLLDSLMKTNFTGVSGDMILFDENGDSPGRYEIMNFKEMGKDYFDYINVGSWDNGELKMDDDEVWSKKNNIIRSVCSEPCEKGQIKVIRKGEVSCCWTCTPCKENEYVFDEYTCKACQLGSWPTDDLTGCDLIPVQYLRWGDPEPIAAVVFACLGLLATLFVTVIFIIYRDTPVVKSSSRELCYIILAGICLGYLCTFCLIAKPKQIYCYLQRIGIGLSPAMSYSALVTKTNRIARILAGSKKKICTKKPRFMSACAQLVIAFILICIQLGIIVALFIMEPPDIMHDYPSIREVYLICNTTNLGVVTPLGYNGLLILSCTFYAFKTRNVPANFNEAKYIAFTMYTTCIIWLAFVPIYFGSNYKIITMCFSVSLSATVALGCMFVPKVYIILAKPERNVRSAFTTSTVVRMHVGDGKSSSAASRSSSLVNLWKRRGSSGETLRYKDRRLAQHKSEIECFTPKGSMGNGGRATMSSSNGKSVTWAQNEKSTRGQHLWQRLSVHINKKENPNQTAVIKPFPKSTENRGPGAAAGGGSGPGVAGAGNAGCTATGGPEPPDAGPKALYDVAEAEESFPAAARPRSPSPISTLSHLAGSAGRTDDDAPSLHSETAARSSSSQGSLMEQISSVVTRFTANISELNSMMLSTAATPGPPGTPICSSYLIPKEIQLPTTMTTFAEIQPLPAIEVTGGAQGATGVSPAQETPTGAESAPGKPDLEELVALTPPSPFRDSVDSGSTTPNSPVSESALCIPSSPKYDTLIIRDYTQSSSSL
T1 sequence (P31424 whole entry): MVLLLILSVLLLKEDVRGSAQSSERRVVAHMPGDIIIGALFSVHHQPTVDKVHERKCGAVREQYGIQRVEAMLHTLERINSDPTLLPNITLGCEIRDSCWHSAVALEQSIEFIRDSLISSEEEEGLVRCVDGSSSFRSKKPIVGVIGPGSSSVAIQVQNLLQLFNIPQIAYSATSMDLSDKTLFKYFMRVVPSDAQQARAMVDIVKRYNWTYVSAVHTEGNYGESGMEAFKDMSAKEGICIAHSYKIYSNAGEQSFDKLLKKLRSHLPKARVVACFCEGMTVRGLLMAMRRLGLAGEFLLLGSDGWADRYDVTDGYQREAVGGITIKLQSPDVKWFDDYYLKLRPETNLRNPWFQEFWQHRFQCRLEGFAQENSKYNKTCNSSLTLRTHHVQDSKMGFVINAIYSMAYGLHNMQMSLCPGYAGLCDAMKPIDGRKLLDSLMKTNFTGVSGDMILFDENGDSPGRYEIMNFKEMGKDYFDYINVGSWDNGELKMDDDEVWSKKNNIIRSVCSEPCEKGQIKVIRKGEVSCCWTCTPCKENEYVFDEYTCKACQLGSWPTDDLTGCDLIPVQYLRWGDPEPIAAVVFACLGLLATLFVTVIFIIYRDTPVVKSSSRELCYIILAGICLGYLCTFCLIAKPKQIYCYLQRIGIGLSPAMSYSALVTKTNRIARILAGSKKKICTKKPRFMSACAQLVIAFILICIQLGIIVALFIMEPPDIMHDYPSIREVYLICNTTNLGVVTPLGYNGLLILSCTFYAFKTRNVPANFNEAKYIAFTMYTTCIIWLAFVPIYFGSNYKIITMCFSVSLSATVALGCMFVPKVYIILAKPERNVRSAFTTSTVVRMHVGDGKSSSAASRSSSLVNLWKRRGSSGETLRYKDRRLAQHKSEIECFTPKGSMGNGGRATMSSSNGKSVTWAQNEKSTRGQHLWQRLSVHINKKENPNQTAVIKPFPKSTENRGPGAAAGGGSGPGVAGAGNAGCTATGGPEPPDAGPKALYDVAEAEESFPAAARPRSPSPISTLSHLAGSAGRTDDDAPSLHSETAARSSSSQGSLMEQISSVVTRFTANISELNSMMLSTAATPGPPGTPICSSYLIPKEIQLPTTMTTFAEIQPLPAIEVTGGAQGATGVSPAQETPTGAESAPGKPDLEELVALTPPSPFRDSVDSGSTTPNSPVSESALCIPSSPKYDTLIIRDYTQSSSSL
Chain of Metabotropic glutamate receptor 3 (Rattus norvegicus) (P31422 23-879 limits assumed): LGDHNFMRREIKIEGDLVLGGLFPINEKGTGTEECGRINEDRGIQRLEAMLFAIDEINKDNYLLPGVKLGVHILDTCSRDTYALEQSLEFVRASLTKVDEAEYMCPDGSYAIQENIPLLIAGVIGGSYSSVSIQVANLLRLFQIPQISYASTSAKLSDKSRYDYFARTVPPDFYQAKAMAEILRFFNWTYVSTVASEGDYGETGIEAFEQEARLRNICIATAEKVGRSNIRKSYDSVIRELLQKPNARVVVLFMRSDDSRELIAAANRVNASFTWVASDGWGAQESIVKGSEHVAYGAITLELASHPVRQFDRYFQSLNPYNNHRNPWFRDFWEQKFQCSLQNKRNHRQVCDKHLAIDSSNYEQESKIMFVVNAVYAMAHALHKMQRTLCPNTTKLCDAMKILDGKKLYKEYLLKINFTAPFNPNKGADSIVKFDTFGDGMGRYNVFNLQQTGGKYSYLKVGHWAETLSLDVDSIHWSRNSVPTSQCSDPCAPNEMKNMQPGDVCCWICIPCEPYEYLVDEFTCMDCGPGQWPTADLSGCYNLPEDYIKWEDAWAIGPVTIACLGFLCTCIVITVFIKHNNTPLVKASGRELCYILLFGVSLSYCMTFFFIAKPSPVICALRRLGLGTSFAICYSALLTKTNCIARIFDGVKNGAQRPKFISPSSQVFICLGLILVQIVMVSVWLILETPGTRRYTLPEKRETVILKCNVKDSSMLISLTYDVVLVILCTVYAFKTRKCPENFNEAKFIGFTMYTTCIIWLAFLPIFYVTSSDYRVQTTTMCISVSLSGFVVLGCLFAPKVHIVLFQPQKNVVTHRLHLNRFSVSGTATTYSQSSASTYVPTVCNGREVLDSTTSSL

Regarding `O=C1c2ccc(COc3cccc(F)c3)nc2CCN1c1ccc(F)cc1`, the Fu in the data set with Plasma [1] was determined as 0.029; with Plasma [4] it was 0.014. For the same molecule, the fold change (FC) in data set [2] turned out to be 0.2. Moreover, the %max in data set [3] came out at 72%. Besides, the EC50 in data set [5] (read-out: EC50) came out at 97 nM.

In the case of `O=C1c2ccc(COc3cccc(F)c3)nc2CCN1CC1CC1`, in data set [3], the %max was determined as 33%. Also, in data set [5] (read-out: EC50), the EC50 was more than 10000 nM.

Turning to `O=C1c2ccc(COc3cccc(F)c3)nc2CCN1Cc1ccccc1`, the %max in data set [3] was 38%. The EC50 in data set [5] (read-out: EC50) is more than 10000 nM.

A word on the IC50: it is the point on the concentration scale where inhibition reaches its midpoint. Molecule `O=C(c1ccc(F)cc1)N1CCc2ncc(OCc3ccccc3)cc2C1` showed an Emin in data set [6] of 53%. Half-maximal inhibition in data set [7] (IC50) was put at 7810 nM.

For the molecule `O=C1NCCc2nc(OCc3ccccc3)ccc21`, the %max in data set [3] was found to be 54%. Further, the EC50 in data set [5] (read-out: EC50) is 1030 nM; in data set [5] (read-out: pEC50 (converted)) it was 1050 nM.

In the case of `O=C1NCCc2nc(OCc3ccccn3)ccc21`, in data set [3], the Activity is less than 10%.

On to `O=C1NCCc2nc(OCc3ccc(Cl)cc3)ccc21`, for which the Activity in data set [3] was less than 10%.

With `O=C1c2ccc(OCc3cccc(F)c3)nc2CCN1CC1CCC1`, the %max in data set [3] was determined as 36%. The EC50 in data set [5] (read-out: EC50) is 444 nM.

`CN1CCc2nc(COc3cccc(F)c3)ccc2C1=O`: in data set [3], the Activity was less than 10%.

With `O=C1c2cnc(COc3ccccc3)cc2CCN1c1ccc(F)cc1`, the %max in data set [3] turned out to be 30%. In addition, the EC50 in data set [5] (read-out: EC50) is 403 nM.

Turning to `C[C@@H](N1CCc2cc(COc3ccccc3)cnc2C1=O)C(C)(C)C`, in data set [3], the Activity was less than 10%.

Consider `O=C1c2ccc(OCc3ccccc3)nc2CCN1Cc1ccccc1`, for which the %max in data set [3] came out at 23%. For the same molecule, the EC50 in data set [5] (read-out: EC50) turned out to be 2760 nM.

With `O=C(c1cccc(F)c1)N1CCc2ncc(OCc3cccc(F)c3)cc2C1`, the %max in data set [3] turned out to be 30%. Moreover, the EC50 in data set [5] (read-out: EC50) worked out at 1630 nM.

Regarding `CC1(CN2CCc3nc(OCc4cccc(F)c4)ccc3C2=O)COC1`, the %max in data set [3] is 39%. Moreover, the EC50 in data set [5] (read-out: EC50) was 2470 nM.

For the molecule `CN1CCc2cc(COc3ccccc3)cnc2C1=O`, the Activity in data set [3] was less than 10%.

As to `O=C(c1ccc(F)cc1)N1CCc2ncc(COc3ccccc3)cc2C1`, the %max in data set [3] came out at 69%. For the same molecule, the EC50 in data set [5] (read-out: EC50) stood at 640 nM.

As to `O=C(c1ccccc1)N1CCc2ncc(OCc3ccccc3)cc2C1`, in data set [3], the Activity was less than 10%.

As for `CC(N1CCc2cc(COc3ccccc3)ncc2C1=O)C(C)(C)C` (stereo not drawn), the Activity in data set [3] is less than 10%.

As to `O=C1c2ccc(OCc3cccc(F)c3)nc2CCN1CC1CC1`, the Activity in data set [3] is less than 10%.

As for `O=C1c2ccc(OCc3cccc(F)c3)nc2CCN1c1ccc(F)cc1`, the %max in data set [3] came out at 38%. In addition, the EC50 in data set [5] (read-out: EC50) is 118 nM.

On to `O=C1c2ccc(OCc3cccc(F)c3)nc2CCN1Cc1ccccc1`, for which the %max in data set [3] is 36%. The EC50 in data set [5] (read-out: EC50) is 3170 nM.

Take `CC(C)CN1CCc2nc(OCc3cccc(F)c3)ccc2C1=O`: the Activity in data set [3] was less than 10%.

On to `O=C1NCCc2nc(COc3cccc(F)c3)ccc21`, for which, in data set [3], the %max came to 34%. Further, the EC50 in data set [5] (read-out: EC50) is more than 10000 nM.

As for `O=C1NCCc2cc(COc3ccccc3)ncc21`, the Activity in data set [3] was less than 10%.

`O=C1c2ccc(OCc3ccccc3)nc2CCN1Cc1ccccn1`: the Activity in data set [3] is less than 10%.

`CN1CCc2cc(COc3ccccc3)ncc2C1=O`: in data set [3], the Activity was less than 10%.

In the case of `O=C1NCCc2cc(COc3ccccc3)cnc21`, the Activity in data set [3] was less than 10%.

In general, fraction unbound refers to free concentration divided by total concentration. Regarding `O=C1c2ccc(COc3ccccc3)nc2CCN1c1ccc(F)cc1`, the fraction unbound in data set [8] worked out at 0.036. Further, the %max in data set [3] turned out to be 68%. This molecule also showed a Fu in the data set with Plasma [4] of 0.021. Further, in data set [5] (read-out: EC50), the EC50 came out at 198 nM.

With `O=C1c2ccc(OCc3cccc(F)c3)nc2CCN1c1ccc(F)cn1`, the Fu with Plasma [1] was found to be 0.025; with Plasma [4], 0.01. Also, the %max in data set [3] was 50%. Further, the EC50 in data set [5] (read-out: EC50) amounted to 212 nM.

In the case of `O=C1NCCc2nc(OCc3ccccc3F)ccc21`, in data set [3], the %max worked out at 68%. Moreover, the EC50 in data set [5] (read-out: EC50) came out at 1170 nM.

On to `CC(C)CN1CCc2nc(COc3cccc(F)c3)ccc2C1=O`, for which the %max in data set [3] was 38%. For the same molecule, the EC50 in data set [5] (read-out: EC50) worked out at 1150 nM.

For `O=C1NCCc2nc(OCc3ccccc3Cl)ccc21`, the Activity in data set [3] was less than 10%.

With `O=C(c1ccc(F)cc1)N1CCc2ncc(COc3ccc(F)cc3)cc2C1`, the %max in data set [3] is 53%. The EC50 in data set [5] (read-out: EC50) is 1770 nM.

Regarding `CCCCOc1ccc2c(n1)CCN(c1ccc(F)cc1F)C2=O`, in data set [3], the Activity was less than 10%.

In the case of `O=C1c2ncc(COc3ccccc3)cc2CCN1c1ccc(F)cc1`, the Fu is given as 0.11 in the data set on Plasma [1] and 0.096 in the data set with Plasma [4]. Further, in data set [2], the fold change (FC) came out at 0.3. Besides, in data set [3], the %max came to 81%. Also, the EC50 in data set [5] (read-out: EC50) amounted to 538 nM.

As for `O=C1NCCc2nc(OCc3cccnc3)ccc21`, the Activity in data set [3] was less than 10%.

For the molecule `O=C1NCCc2nc(OCc3cccc(Cl)c3)ccc21`, the %max in data set [3] was 43%. Besides, the EC50 in data set [5] (read-out: EC50) came to 62 nM.

On to `CN1CCc2nc(OCc3cccc(F)c3)ccc2C1=O`, for which the Activity in data set [3] is less than 10%.

`O=C1NCCc2nc(COc3ccccc3)ccc21`: in data set [3], the %max came out at 43%. Further, the EC50 in data set [5] (read-out: EC50) is more than 10000 nM.

For the molecule `CCCCOc1ccc2c(n1)CCNC2=O`, in data set [3], the Activity is less than 10%.

With `O=C(C1CC1)N1CCc2ncc(OCc3cccc(F)c3)cc2C1`, the Activity in data set [3] was less than 10%.

Turning to `O=C(c1ccc(F)cc1)N1CCc2ncc(COc3cccc(F)c3)cc2C1`, the %max in data set [3] amounted to 69%. Also, the EC50 in data set [5] (read-out: EC50) is 1090 nM.

For `O=C1c2ccc(COc3cccc(F)c3)nc2CCN1c1ccc(F)cn1`, the %max in data set [3] came to 59%. In addition, in data set [5] (read-out: EC50), the EC50 amounted to 595 nM.
